Assay results taken from ChEMBL document CHEMBL1152649, “Synthesis, cytotoxicity and human telomerase inhibition activities of a series of 1,2-heteroannelated anthraquinones and anthra[1,2-d]imidazole-6,11-dione homologues” (2009).

Assays:
[1] = Cytotoxicity against human H1299 cells at 1 uM after 48 hrs by MTT assay; type: functional; conditions: NCI-H1299, 48 h
In short: (§1)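 H1299 non-small cell lung cancer cells were grown in RPMI 1640 with 10% FBS, penicillin and streptomycin at 37 °C under 5% CO2. About 2 × 10³ cells per well were seeded and left 24 h. Compounds were dissolved fresh in DMSO, diluted into complete medium and applied for 48 h. MTT was then added for 4 h at 37 °C, followed by lysis buffer (20% SDS, 50% DMF) for 16 h, and absorbance was read at 550 nm.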

[2] = Cytotoxicity against human H1299 cells at 10 uM after 48 hrs by MTT assay; type: functional; conditions: NCI-H1299, 48 h; in short: as §1
[3] = Cytotoxicity against human H1299 cells at 100 uM after 48 hrs by MTT assay; type: functional; conditions: NCI-H1299, 48 h; in short: as §1
A549 = test: Antiproliferative activity against human A549 cells assessed as cell growth at 10 uM; type: functional; conditions: read-out: Activity
In short: (§2)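 NCI 60 cell line panel, single-dose screen (10^-5 M) run by the developmental therapeutics program protocol. Results are given as growth percent of treated cells relative to untreated control cells for each line.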

HOP-62 = test: Antiproliferative activity against human HOP62 cells assessed as cell growth at 10 uM; type: functional; conditions: read-out: Activity; in short: as §2
[4] = Antiproliferative activity against human Hs 578T cells assessed as cell growth at 10 uM; type: functional; conditions: read-out: Activity; in short: as §2
MDA-MB-231 = test: Antiproliferative activity against human MDA-MB-231 cells assessed as cell growth at 10 uM; type: functional; conditions: read-out: Activity; in short: as §2
MDA-MB-435 = test: Antiproliferative activity against human MDA-MB-435 cells assessed as cell growth at 10 uM; type: functional; conditions: read-out: Activity; in short: as §2
NCI/ADR-RES = test: Antiproliferative activity against human NCI/ADR-RES cells assessed as cell growth at 10 uM; type: functional; conditions: read-out: Activity; in short: as §2
T47D = test: Antiproliferative activity against human T47D cells assessed as cell growth at 10 uM; type: functional; conditions: read-out: Activity
In short: (§3)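 NCI 60 cell line panel, single dose (10^-5 M), run per the Developmental Therapeutics Program protocol (one dose mean graph). Each result is the growth percentage of treated cells relative to untreated control cells.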

OVCAR-3 = test: Antiproliferative activity against human OVCAR-3 cells assessed as cell growth at 10 uM; type: functional; conditions: read-out: Activity; in short: as §2
OVCAR-4 = test: Antiproliferative activity against human OVCAR4 cells assessed as cell growth at 10 uM; type: functional; conditions: read-out: Activity; in short: as §2
OVCAR-5 = test: Antiproliferative activity against human OVCAR5 cells assessed as cell growth at 10 uM; type: functional; conditions: read-out: Activity; in short: as §2
OVCAR-8 = test: Antiproliferative activity against human OVCAR8 cells assessed as cell growth at 10 uM; type: functional; conditions: read-out: Activity; in short: as §2
CCRF-CEM = test: Antiproliferative activity against human CCRF-CEM cells assessed as cell growth at 10 uM; type: functional; conditions: read-out: Activity; in short: as §2
HL-60(TB) = test: Antiproliferative activity against human HL-60(TB) cells assessed as cell growth at 10 uM; type: functional; conditions: read-out: Activity
In short: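 NCI Developmental Therapeutics Program 60-cell-line one-dose screen at 10^-5 M. Readout is growth percentage of treated cells relative to untreated control cells.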

K562 = test: Antiproliferative activity against human K562 cells assessed as cell growth at 10 uM; type: functional; conditions: read-out: Activity; in short: as §2
[5] = Antiproliferative activity against human RPMI8266 cells assessed as cell growth at 10 uM; type: functional; conditions: read-out: Activity; in short: as §2
SR = test: Antiproliferative activity against human SR cells assessed as cell growth at 10 uM; type: functional; conditions: read-out: Activity; in short: as §3
786-0 = test: Antiproliferative activity against human 786-0 cells assessed as cell growth at 10 uM; type: functional; conditions: read-out: Activity; in short: as §2
A498 = test: Antiproliferative activity against human A498 cells assessed as cell growth at 10 uM; type: functional; conditions: read-out: Activity; in short: as §2
ACHN = test: Antiproliferative activity against human ACHN cells assessed as cell growth at 10 uM; type: functional; conditions: read-out: Activity; in short: as §2
CAKI-1 = test: Antiproliferative activity against human Caki1 cells assessed as cell growth at 10 uM; type: functional; conditions: read-out: Activity; in short: as §2
SN12C = test: Antiproliferative activity against human SN12C cells assessed as cell growth at 10 uM; type: functional; conditions: read-out: Activity; in short: as §2
TK-10 = test: Antiproliferative activity against human TK10 cells assessed as cell growth at 10 uM; type: functional; conditions: read-out: Activity; in short: as §3
UO-31 = test: Antiproliferative activity against human UO31 cells assessed as cell growth at 10 uM; type: functional; conditions: read-out: Activity; in short: as §3
LOX IMVI = test: Antiproliferative activity against human LOXIMVI cells assessed as cell growth at 10 uM; type: functional; conditions: read-out: Activity; in short: as §2
M14 = test: Antiproliferative activity against human M14 cells assessed as cell growth at 10 uM; type: functional; conditions: read-out: Activity; in short: as §2
Malme-3M = test: Antiproliferative activity against human MALME-3M cells assessed as cell growth at 10 uM; type: functional; conditions: read-out: Activity; in short: as §2
SK-MEL-2 = test: Antiproliferative activity against human SK-MEL-2 cells assessed as cell growth at 10 uM; type: functional; conditions: read-out: Activity; in short: as §2
SK-MEL-28 = test: Antiproliferative activity against human SK-MEL-28 cells assessed as cell growth at 10 uM; type: functional; conditions: read-out: Activity; in short: as §2
SK-MEL-5 = test: Antiproliferative activity against human SK-MEL-5 cells assessed as cell growth at 10 uM; type: functional; conditions: read-out: Activity; in short: as §2
PC-3 = test: Antiproliferative activity against human PC3 cells assessed as cell growth at 10 uM; type: functional; conditions: read-out: Activity; in short: as §2
SF-268 = test: Antiproliferative activity against human SF268 cells assessed as cell growth at 10 uM; type: functional; conditions: read-out: Activity; in short: as §2
SF-295 = test: Antiproliferative activity against human SF295 cells assessed as cell growth at 10 uM; type: functional; conditions: read-out: Activity; in short: as §2
SNB-19 = test: Antiproliferative activity against human SNB19 cells assessed as cell growth at 10 uM; type: functional; conditions: read-out: Activity; in short: as §2
SNB-75 = test: Antiproliferative activity against human SNB75 cells assessed as cell growth at 10 uM; type: functional; conditions: read-out: Activity; in short: as §3
U-251 = test: Antiproliferative activity against human U251 cells assessed as cell growth at 10 uM; type: functional; conditions: read-out: Activity; in short: as §3
HOP-92 = test: Antiproliferative activity against human HOP92 cells assessed as cell growth at 10 uM; type: functional; conditions: read-out: Activity; in short: as §2
NCI-H23 = test: Antiproliferative activity against human NCI-H23 cells assessed as cell growth at 10 uM; type: functional; conditions: read-out: Activity; in short: as §2
NCI-H322M = test: Antiproliferative activity against human NCI-H322M cells assessed as cell growth at 10 uM; type: functional; conditions: read-out: Activity; in short: as §2
NCI-H460 = test: Antiproliferative activity against human NCI-H460 cells assessed as cell growth at 10 uM; type: functional; conditions: read-out: Activity; in short: as §2
NCI-H522 = test: Antiproliferative activity against human NCI-H522 cells assessed as cell growth at 10 uM; type: functional; conditions: read-out: Activity; in short: as §2
COLO 205 = test: Antiproliferative activity against human COLO205 cells assessed as cell growth at 10 uM; type: functional; conditions: read-out: Activity; in short: as §2
HCC 2998 = test: Antiproliferative activity against human HCC2998 cells assessed as cell growth at 10 uM; type: functional; conditions: read-out: Activity; in short: as §2
HCT-116 = test: Antiproliferative activity against human HCT116 cells assessed as cell growth at 10 uM; type: functional; conditions: read-out: Activity; in short: as §2
[6] = target: Telomerase reverse transcriptase (Homo sapiens) (UniProt O14746); test: Inhibition of TERT in human H1299 cells assessed as residual transcriptional activity at 10 uM after 24 hrs by SEAP reporter gene assay; values are per cent of control
Telomerase reverse transcriptase (Homo sapiens), sequence (O14746 whole entry): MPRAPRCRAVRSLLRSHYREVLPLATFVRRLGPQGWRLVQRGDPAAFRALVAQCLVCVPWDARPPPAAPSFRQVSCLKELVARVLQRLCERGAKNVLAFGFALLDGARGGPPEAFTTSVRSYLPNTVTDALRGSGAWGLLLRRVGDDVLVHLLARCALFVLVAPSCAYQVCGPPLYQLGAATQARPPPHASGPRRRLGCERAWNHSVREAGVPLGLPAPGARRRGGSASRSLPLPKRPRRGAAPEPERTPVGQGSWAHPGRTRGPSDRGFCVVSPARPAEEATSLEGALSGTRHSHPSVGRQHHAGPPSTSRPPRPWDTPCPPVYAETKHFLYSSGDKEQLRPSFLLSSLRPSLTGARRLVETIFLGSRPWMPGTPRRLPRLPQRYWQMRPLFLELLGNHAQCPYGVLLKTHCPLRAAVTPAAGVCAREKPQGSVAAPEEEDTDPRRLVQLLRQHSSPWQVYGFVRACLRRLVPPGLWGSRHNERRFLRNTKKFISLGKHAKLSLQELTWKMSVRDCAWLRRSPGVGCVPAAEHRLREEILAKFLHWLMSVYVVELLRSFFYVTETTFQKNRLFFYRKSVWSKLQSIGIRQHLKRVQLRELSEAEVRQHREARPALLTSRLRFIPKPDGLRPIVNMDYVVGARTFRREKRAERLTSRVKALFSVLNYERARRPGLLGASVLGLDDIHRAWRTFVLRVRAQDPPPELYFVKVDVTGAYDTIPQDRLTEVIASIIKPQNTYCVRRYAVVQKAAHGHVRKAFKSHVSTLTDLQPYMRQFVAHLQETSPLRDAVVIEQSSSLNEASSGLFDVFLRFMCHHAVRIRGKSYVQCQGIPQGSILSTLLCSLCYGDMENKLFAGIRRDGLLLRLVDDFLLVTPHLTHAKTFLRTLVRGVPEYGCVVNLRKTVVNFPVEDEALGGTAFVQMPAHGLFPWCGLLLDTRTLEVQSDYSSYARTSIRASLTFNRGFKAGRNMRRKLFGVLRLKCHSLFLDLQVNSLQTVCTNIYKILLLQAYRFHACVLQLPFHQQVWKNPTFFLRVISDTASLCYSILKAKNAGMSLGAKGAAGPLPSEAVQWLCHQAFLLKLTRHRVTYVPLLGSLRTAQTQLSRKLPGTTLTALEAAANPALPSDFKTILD

COc1cc(-c2nc3ccc4c(c3[nH]2)C(=O)c2ccccc2C4=O)ccc1O
viability at 1 µM [1]: 71%
viability at 10 µM [2]: 70%
viability at 100 µM [3]: 38%
growth at 10 µM (A549): 97.9%
growth at 10 µM (HOP-62): 116%
growth at 10 µM [4]: 167%
growth at 10 µM (MDA-MB-231): 87.9%
growth at 10 µM (MDA-MB-435): 103%
growth at 10 µM (NCI/ADR-RES): 103%
growth at 10 µM (T47D): 83.9%
growth at 10 µM (OVCAR-3): 125%
growth at 10 µM (OVCAR-4): 83%
growth at 10 µM (OVCAR-5): 97.1%
growth at 10 µM (OVCAR-8): 93.4%
growth at 10 µM (CCRF-CEM): 94.7%
growth at 10 µM (HL-60(TB)): 123%
growth at 10 µM (K562): 95.5%
growth at 10 µM [5]: 81%
growth at 10 µM (SR): 73.9%
growth at 10 µM (786-0): 109%
growth at 10 µM (A498): 122%
growth at 10 µM (ACHN): 100%
growth at 10 µM (CAKI-1): 134%
growth at 10 µM (SN12C): 102%
growth at 10 µM (TK-10): 174%
growth at 10 µM (UO-31): 80.7%
growth at 10 µM (LOX IMVI): 109%
growth at 10 µM (M14): 114%
growth at 10 µM (Malme-3M): 107%
growth at 10 µM (SK-MEL-2): 82.2%
growth at 10 µM (SK-MEL-28): 132%
growth at 10 µM (SK-MEL-5): 88.1%
growth at 10 µM (PC-3): 88.1%
growth at 10 µM (SF-268): 107%
growth at 10 µM (SF-295): 127%
growth at 10 µM (SNB-19): 97.4%
growth at 10 µM (SNB-75): 86%
growth at 10 µM (U-251): 103%
growth at 10 µM (HOP-92): 120%
growth at 10 µM (NCI-H23): 103%
growth at 10 µM (NCI-H322M): 107%
growth at 10 µM (NCI-H460): 90.1%
growth at 10 µM (NCI-H522): 71.5%
growth at 10 µM (COLO 205): 101%
growth at 10 µM (HCC 2998): 103%
growth at 10 µM (HCT-116): 90.4%
residual activity [6]: 50%

O=C1c2ccccc2C(=O)c2c1ccc1nc(-c3ccccc3)[nH]c21
viability at 1 µM [1]: 79%
viability at 10 µM [2]: 72%
viability at 100 µM [3]: 34%
growth at 10 µM (A549): 79%
growth at 10 µM (HOP-62): 109%
growth at 10 µM [4]: 30.4%
growth at 10 µM (MDA-MB-231): 81.4%
growth at 10 µM (MDA-MB-435): 101%
growth at 10 µM (NCI/ADR-RES): 90.2%
growth at 10 µM (T47D): 65.1%
growth at 10 µM (OVCAR-3): 69.2%
growth at 10 µM (OVCAR-4): 73.4%
growth at 10 µM (OVCAR-5): 109%
growth at 10 µM (OVCAR-8): 91%
growth at 10 µM (CCRF-CEM): 86.3%
growth at 10 µM (HL-60(TB)): 99%
growth at 10 µM (K562): 76%
growth at 10 µM [5]: 61.1%
growth at 10 µM (SR): 95.5%
growth at 10 µM (786-0): 111%
growth at 10 µM (A498): 77%
growth at 10 µM (ACHN): 71.9%
growth at 10 µM (CAKI-1): 51.9%
growth at 10 µM (SN12C): 87.5%
growth at 10 µM (TK-10): 82%
growth at 10 µM (UO-31): 57.6%
growth at 10 µM (LOX IMVI): 79.7%
growth at 10 µM (M14): 101%
growth at 10 µM (Malme-3M): 74.5%
growth at 10 µM (SK-MEL-2): 62.6%
growth at 10 µM (SK-MEL-28): 60.4%
growth at 10 µM (SK-MEL-5): 65.2%
growth at 10 µM (PC-3): 52.5%
growth at 10 µM (SF-268): 91.9%
growth at 10 µM (SF-295): 73.6%
growth at 10 µM (SNB-19): 102%
growth at 10 µM (SNB-75): 75.1%
growth at 10 µM (U-251): 97.1%
growth at 10 µM (HOP-92): 50.7%
growth at 10 µM (NCI-H23): 91.7%
growth at 10 µM (NCI-H322M): 77.4%
growth at 10 µM (NCI-H460): 86.2%
growth at 10 µM (NCI-H522): 80.4%
growth at 10 µM (COLO 205): 92%
growth at 10 µM (HCC 2998): 105%
growth at 10 µM (HCT-116): 82.4%
residual activity [6]: 78%
